Reference: ChEMBL document CHEMBL4765234 (J Med Chem, 2016)

Columns and labels:
[1] = Drug metabolism in human hepatocytes assessed as glucuronidation by LC-MS/MS analysis; type: ADME, cell-based, Hepatocyte
[2] = Drug metabolism in human hepatocytes assessed as N-dealkylation by LC-MS/MS analysis; type: ADME, cell-based, Hepatocyte
[3] = Drug metabolism in rat hepatocytes assessed as N-dealkylation by LC-MS/MS analysis; type: ADME, cell-based, Hepatocyte
[4] = Drug metabolism in dog hepatocytes assessed as N-dealkylation by LC-MS/MS analysis; type: ADME, cell-based, Canis lupus familiaris, Hepatocyte
[5] = Drug metabolism in human hepatocytes assessed as taurine metabolite formation by LC-MS/MS analysis; type: ADME, cell-based, Hepatocyte
[6] = Drug metabolism in rat hepatocytes assessed as taurine metabolite formation by LC-MS/MS analysis; type: ADME, cell-based, Hepatocyte
[7] = Drug metabolism in dog hepatocytes assessed as taurine metabolite formation by LC-MS/MS analysis; type: ADME, cell-based, Canis lupus familiaris, Hepatocyte
[8] = molecular target: T1, Peroxisome proliferator-activated receptor alpha (Homo sapiens) (UniProt Q07869); assay: Agonist activity at human Gal4-fused PPARalpha LBD expressed in African green monkey CV1 cells cotransfected with pRL-SV40 plasmid assessed as maximum efficacy measured after 24 hrs by luciferase reporter gene assay relative to control; type: cell-based; conditions: CV-1
T1 sequence (whole entry): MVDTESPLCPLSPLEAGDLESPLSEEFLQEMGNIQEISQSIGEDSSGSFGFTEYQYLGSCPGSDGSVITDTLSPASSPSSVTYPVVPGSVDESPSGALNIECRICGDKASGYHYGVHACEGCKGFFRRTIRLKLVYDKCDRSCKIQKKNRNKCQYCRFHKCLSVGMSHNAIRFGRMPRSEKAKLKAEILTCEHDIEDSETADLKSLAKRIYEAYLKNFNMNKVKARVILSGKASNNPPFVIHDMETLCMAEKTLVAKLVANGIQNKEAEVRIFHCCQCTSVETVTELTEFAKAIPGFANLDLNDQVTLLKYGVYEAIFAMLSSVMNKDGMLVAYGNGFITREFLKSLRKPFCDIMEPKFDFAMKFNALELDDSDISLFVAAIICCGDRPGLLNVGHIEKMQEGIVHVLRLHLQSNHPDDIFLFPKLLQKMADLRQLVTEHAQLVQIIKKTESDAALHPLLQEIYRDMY
Outline: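 CV1 African green monkey kidney cells were cotransfected, in DMEM with 5% charcoal-stripped FBS, with two plasmids: an SV40-driven Gal4 DBD–PPARα or PPARδ LBD hybrid, and a 5×Gal4-element firefly luciferase reporter. Cells were replated at 15000/well for 4 h, then exposed to 0.17 nM–10 μM in half-log steps for 24 h. Luciferase was read, normalized to maximum from 10 μM reference agonist, and fit by a 4-parameter model.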

[9] = Clearance in human hepatocytes by LC-MS/MS analysis; type: ADME, cell-based, Hepatocyte
[10] = Clearance in mouse plasma at 3 mg/kg, po or 1 mg/kg, iv by LC/MS/MS analysis; type: ADME, organism-based
Outline: (§1)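 Mice, rats and beagle dogs were dosed. Blood was collected into EDTA at set time points and processed to plasma for LC/MS/MS bioanalysis. Parameters were derived by noncompartmental analysis.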

[11] = Clearance in rat plasma at 3 mg/kg, po or 1 mg/kg, iv by LC/MS/MS analysis; type: ADME, organism-based; outline: as §1
[12] = Clearance in dog plasma at 3 mg/kg, po or 1 mg/kg, iv by LC/MS/MS analysis; type: ADME, organism-based, Canis lupus familiaris; outline: as §1
[13] = Volume of distribution at steady state in mouse at 3 mg/kg, po or 1 mg/kg, iv by LC/MS/MS analysis; type: ADME, organism-based; conditions: in vivo, read-out: Vdss
Outline: (§2)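 Dosed to mice, rats or beagle dogs. Blood collected at selected time points with EDTA anticoagulant, processed to plasma and analysed by LC/MS/MS. Parameters obtained by noncompartmental analysis.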

[14] = Volume of distribution at steady state in rat at 3 mg/kg, po or 1 mg/kg, iv by LC/MS/MS analysis; type: ADME, organism-based; conditions: in vivo, read-out: Vdss; outline: as §2
[15] = Volume of distribution at steady state in dog at 3 mg/kg, po or 1 mg/kg, iv by LC/MS/MS analysis; type: ADME, organism-based, Canis lupus familiaris; conditions: in vivo, read-out: Vdss; outline: as §2
[16] = Half-life in mouse at 3 mg/kg, po or 1 mg/kg, iv by LC/MS/MS analysis; type: ADME, organism-based; conditions: in vivo; outline: as §2
[17] = Half-life in rat at 3 mg/kg, po or 1 mg/kg, iv by LC/MS/MS analysis; type: ADME, organism-based; conditions: in vivo; outline: as §2
[18] = Half-life in dog at 3 mg/kg, po or 1 mg/kg, iv by LC/MS/MS analysis; type: ADME, organism-based, Canis lupus familiaris; conditions: in vivo; outline: as §2
[19] = Cmax in mouse plasma at 3 mg/kg, po or 1 mg/kg, iv by LC/MS/MS analysis; type: ADME, organism-based; parameters: dose 3 mg/kg; outline: as §1
[20] = Cmax in rat plasma at 3 mg/kg, po or 1 mg/kg, iv by LC/MS/MS analysis; type: ADME, organism-based; parameters: dose 3 mg/kg; outline: as §1
[21] = Cmax in dog plasma at 3 mg/kg, po or 1 mg/kg, iv by LC/MS/MS analysis; type: ADME, organism-based, Canis lupus familiaris; parameters: dose 3 mg/kg; outline: as §1
[22] = Tmax in mouse at 3 mg/kg, po or 1 mg/kg, iv by LC/MS/MS analysis; type: ADME, organism-based; conditions: in vivo; outline: as §2
[23] = Tmax in rat at 3 mg/kg, po or 1 mg/kg, iv by LC/MS/MS analysis; type: ADME, organism-based; conditions: in vivo; outline: as §2
[24] = Tmax in dog at 3 mg/kg, po or 1 mg/kg, iv by LC/MS/MS analysis; type: ADME, organism-based, Canis lupus familiaris; conditions: in vivo; outline: as §2
[25] = Oral bioavailability in rat at 3 mg/kg by LC/MS/MS analysis; type: ADME, organism-based; conditions: in vivo; outline: as §2
[26] = Oral bioavailability in mouse at 3 mg/kg by LC/MS/MS analysis; type: ADME, organism-based; conditions: in vivo; outline: as §2
[27] = Oral bioavailability in dog at 3 mg/kg by LC/MS/MS analysis; type: ADME, organism-based, Canis lupus familiaris; conditions: in vivo; outline: as §2
[28] = Elimination half-life in rat plasma at 3 mg/kg, po or 1 mg/kg, iv by LC/MS/MS analysis; type: ADME, organism-based; conditions: read-out: beta t1/2 (converted); outline: as §2
[29] = Elimination half-life in mouse plasma at 3 mg/kg, po or 1 mg/kg, iv by LC/MS/MS analysis; type: ADME, organism-based; outline: as §2
[30] = Elimination half-life in dog plasma at 3 mg/kg, po or 1 mg/kg, iv by LC/MS/MS analysis; type: ADME, organism-based, Canis lupus familiaris; outline: as §2
[31] = Drug metabolism in dog feces assessed as metabolite formation by LC-MS/MS analysis; type: ADME, tissue-based, Canis lupus familiaris
[32] = Drug metabolism in dog plasma assessed as metabolite formation by LC-MS/MS analysis; type: ADME, cell-free, Canis lupus familiaris
[33] = molecular target: Free fatty acid receptor 1 (Homo sapiens, UniProt O14842); assay: Displacement of [3H]-(S)-2-(6-((2',6'-dimethyl-4'-(3-(methylsulfonyl)propoxy)biphenyl-3-yl)methoxy)-2,3-dihydrobenzofuran-3-yl)acetic acid from human recombinant full-length GPR40 expressed in human HEK293 cell membrane assessed as Koff rate measured after 2 hrs by radioligand competitive assay; type: cell membranes; conditions: filed as agonist
Free fatty acid receptor 1, sequence (O14842 whole entry): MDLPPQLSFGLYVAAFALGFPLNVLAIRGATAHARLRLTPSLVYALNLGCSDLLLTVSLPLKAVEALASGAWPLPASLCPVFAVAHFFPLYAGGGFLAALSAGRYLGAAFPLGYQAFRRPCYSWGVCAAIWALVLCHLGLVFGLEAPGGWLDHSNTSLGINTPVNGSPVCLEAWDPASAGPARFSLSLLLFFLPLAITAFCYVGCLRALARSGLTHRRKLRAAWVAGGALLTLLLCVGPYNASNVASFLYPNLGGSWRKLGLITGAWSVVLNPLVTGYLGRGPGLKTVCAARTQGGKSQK

[34] = Half-life in rat at 10 mg/kg, po or 3 mg/kg, iv by LC/MS/MS analysis; type: ADME, organism-based; conditions: in vivo
Outline: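 Mice, rats and beagle dogs dosed; blood drawn at set times into EDTA, processed to plasma and assayed by LC/MS/MS. Parameters (clearance, Vdss, terminal half-life, Cmax, Tmax, oral bioavailability) derived by noncompartmental analysis.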

SMILES	Drug metabolism [1]	Drug metabolism [2]	Drug metabolism [3]	Drug metabolism [4]	Drug metabolism [5]	Drug metabolism [6]	Drug metabolism [7]	Emax [8] [%]	CLH [9] [h⁻¹]	clearance [10] [mL/min/kg]	clearance [11] [mL/min/kg]	clearance [12] [mL/min/kg]	Vd [13] [L/kg]	Vd [14] [L/kg]	Vd [15] [L/kg]	half-life [16] [h]	half-life [17] [h]	half-life [18] [h]	Cmax [19] [ng/mL]	Cmax [20] [ng/mL]	further results
CC#C[C@@H](CC(=O)O)c1ccc(OCc2ccc(CN3CCC4(CCc5ccccc54)CC3)s2)cc1	Metabolite_Detected	Metabolite_Detected	Metabolite_Detected	Metabolite_Detected	Metabolite_Detected	Metabolite_Detected	Metabolite_Detected	4	0.23	9.3	20	2.2	1.6	0.8	0.2	1.7	1.6	3.8	184	829	Cmax [21]: 1100 ng/mL; Tmax [22]: 2 h; Tmax [23]: 0.5 h; Tmax [24]: 2 h; bioavailability [25]: 46%; bioavailability [26]: 21%; bioavailability [27]: 17%; half-life [28]: 2 h; half-life [29]: 1.7 h; half-life [30]: 3.8 h; Drug metabolism [31]: Metabolite_Notdetected; Drug metabolism [32]: Metabolite_Notdetected
CC#C[C@@H](CC(=O)O)c1ccc(OCc2ccc(CN3CCC4(C=Cc5ccccc54)CC3)s2)cc1	Metabolite_Detected	Metabolite_Detected	Metabolite_Detected	Metabolite_Detected	Metabolite_Detected	Metabolite_Detected	Metabolite_Detected														
CC#C[C@@H](CC(=O)O)c1ccc(OCc2ccc(CN3CCC4(C=Cc5ccccc54)CC3)cc2)cc1 [LY2881835]								4													K [33]: 0.00822 min⁻¹; half-life [34]: 2.1 h
CC#C[C@@H](CC(=O)O)c1ccc(OCc2ccc(CN3CCCc4cccc(OC)c43)s2)cc1								4	0.17	15.4	3.8	4.6	3.9	1.2	1	4.2	5.6	4.4	552	4140	Cmax [21]: 2290 ng/mL; Tmax [22]: 1 h; Tmax [23]: 0.6 h; Tmax [24]: 0.5 h; bioavailability [25]: 95%; bioavailability [26]: 62%; bioavailability [27]: 55%; half-life [28]: 5.6 h; half-life [29]: 4.2 h; half-life [30]: 4.4 h; Drug metabolism [31]: Metabolite_Notdetected; Drug metabolism [32]: Metabolite_Detected
O=C(O)CCc1ccc(OCc2ccc(CN3CCC4(C=Cc5ccccc54)CC3)cc2)cc1F																					K [33]: 0.0866 min⁻¹
